≈ marks a conversion by molar mass, not a printed value. Calls of active or inactive are those of the source. No cut-off for these calls is given here. Bounds are passed on as bounds.

As a reminder, the IC50 is the concentration at which inhibition is half-maximal. A low value points to greater potency in that assay. By ED50 is commonly meant the dose that gives a 50% effect, or the effect in half of the subjects.

The species named for one assay is Cavia porcellus. Nature of the assay: Anticholinergic activity was determined in vitro by measuring their effect on the acetylcholine chloride induced contraction of guinea pig ileum. It is filed as functional. Summed up:
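Ileum was isolated from female guinea pigs (200–500 g) killed with CO2. Acetylcholine chloride was added in rising concentrations up to maximal response. Test compound was given 2 min before the agonist, with antagonism assessed against the maximal acetylcholine dose. Full concentration–response curves were run.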

Assay [1] relates to Rattus norvegicus. The assay can be described thus: Antisecretory activity was evaluated in acute gastric fistula of rat after intraperitoneal administration. It is filed as functional. Conditions: Stomach, ip.
The subject of assay [2] is Rattus norvegicus. Nature of the assay: Antisecretory activity was evaluated in acute gastric fistula of rat after peroral administration. It is filed as functional. To be noted: Stomach, po. Summed up: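 Female Sprague-Dawley rats (120–160 g), food-deprived ≥18 h, given drug or vehicle (0.5% methocel) orally 1 h before surgery. Under ether anesthesia a flanged polyethylene cannula was placed in the fundic stomach. The first 30-min collection was discarded, then two 1-h samples were taken. Volume was measured and acidity titrated to pH 7 with 0.01 N NaOH. ED50 = dose giving 50% inhibition of total acid output vs controls, by least-squares regression.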

Assay [3] deals with Rattus norvegicus. Nature of the assay: Antisecretory activity was evaluated in acute gastric fistula of rat after intravenous administration. It is filed as functional. To be noted: Stomach.
The test system of assay [4] is Rattus norvegicus. The assay can be described thus: Antisecretory activity was evaluated in acute gastric fistula of rat after administration of 40 mg/kg; I=inactive. Also on record: dose 40 mg/kg. It is filed as functional, organism-based. To be noted: Stomach.

Take `CC(=O)CCCCCC/N=C/N1CCC(C(c2ccccc2)c2ccccc2)CC1`: the IC50 in the assay filed under Cavia porcellus was 2.2 µg/mL (≈ 5.44 µM). Further, the ED50 was found to be 1.5 mg/kg in the assay on Rattus norvegicus [1] and 10.5 mg/kg in the assay on Rattus norvegicus [2].
`CC(O)CCCCCC/N=C/N1CCC(C(c2ccccc2)c2ccccc2)CC1` (stereo not drawn) came in with an IC50 in the assay filed under Cavia porcellus of 1.7 µg/mL (≈ 4.18 µM). The compound further registered an ED50 in the assay with Rattus norvegicus [2] of 8.9 mg/kg.
In the assay filed under Cavia porcellus, `OCCCCCCCC/N=C/N1CCC(C(c2ccccc2)c2ccccc2)CC1` yielded an IC50 of 0.29 µg/mL (≈ 0.713 µM). Moreover, the figures for the ED50 in the assay with Rattus norvegicus [1], in the assay with Rattus norvegicus [3] and with Rattus norvegicus [2] were 0.44 mg/kg, 9.7 mg/kg and 8.5 mg/kg, respectively.
Turning to `C/C(CCCCCC/N=C\N1CCC(C(c2ccccc2)c2ccccc2)CC1)=N\O.O=S(=O)(O)c1ccc2ccccc2c1`, inhibition in the assay filed under Cavia porcellus was half-maximal at 4.1 µg/mL (IC50). Moreover, the ED50 with Rattus norvegicus [1] turned out to be 8.8 mg/kg; with Rattus norvegicus [2] it was 12.5 mg/kg.
As for `CCCCCCCC/N=C/N1CCC(C(c2ccccc2)c2ccccc2)CC1` [FENOCTIMINE], half-maximal inhibition in the assay listed under Cavia porcellus (IC50) required 1.8 µg/mL (≈ 4.61 µM). Besides, the ED50 was determined as 0.6 mg/kg in the assay with Rattus norvegicus [1], 1.1 mg/kg in the assay with Rattus norvegicus [3] and 3.9 mg/kg in the assay on Rattus norvegicus [2].
In the assay with Rattus norvegicus [2], `CN/C(=N\CCSCc1nc[nH]c1C)NC#N` [CIMETIDINE] showed an ED50 of 7.6 mg/kg.
`CCCCCCCC/N=C/N1CCC(C(c2ccccc2)c2ccc(O)cc2)CC1.O=S(=O)(O)c1ccc2ccccc2c1` (stereo not drawn) had an IC50 in the assay listed under Cavia porcellus of 0.96 µg/mL. The ED50 with Rattus norvegicus [1] is 3.1 mg/kg; in the assay on Rattus norvegicus [2], over 40 mg/kg.
`O=CN1CCC(C(c2ccccc2)c2ccccc2)CC1` registered an IC50 in the assay listed under Cavia porcellus of 21.9 µg/mL (≈ 78.4 µM). Also, in the assay with Rattus norvegicus [4], the ED50 result was “inactive”.
With `CN1[C@@H]2CC[C@H]1C[C@@H](OC(=O)C(CO)c1ccccc1)C2` (stereo partly drawn) [ATROPINE], in the assay filed under Cavia porcellus, the IC50 is 0.0038 µg/mL (≈ 0.0131 µM). The compound further showed an ED50 in the assay on Rattus norvegicus [2] of 1.1 mg/kg.
As for `CCCCCCCC/N=C\N1CCC(C(c2ccccc2)c2ccc(OC)cc2)CC1.O=C(O)/C=C/C(=O)O` (stereo not drawn), the midpoint of inhibition in the assay listed under Cavia porcellus, the IC50, lay at 1.9 µg/mL. Further, the ED50 was 0.63 mg/kg in the assay with Rattus norvegicus [1] and 15.7 mg/kg in the assay on Rattus norvegicus [2].
On the same counts, the results for `CC1(CCCCCC/N=C\N2CCC(C(c3ccccc3)c3ccccc3)CC2)OCCO1.O=C(O)/C=C/C(=O)O` are 1.96 µg/mL, 0.98 mg/kg and 4.8 mg/kg.
`Cl.O.O=C([O-])CCCCCCC/N=C/N1CCC(C(c2ccccc2)c2ccccc2)CC1.O=C([O-])CCCCCCC/N=C/N1CCC(C(c2ccccc2)c2ccccc2)CC1.[Zn+2]` came in with an IC50 in the assay listed under Cavia porcellus of 1.2 µg/mL.
Compound `OCCCCCC/N=C/N1CCC(C(c2ccccc2)c2ccccc2)CC1` came in with an IC50 in the assay listed under Cavia porcellus of 0.26 µg/mL (≈ 0.687 µM). In addition, the ED50 in the assay on Rattus norvegicus [1] is 2 mg/kg; in the assay on Rattus norvegicus [3] it was 4.5 mg/kg; in the assay with Rattus norvegicus [2] it was 11.2 mg/kg.
With `COC(=O)CCCCCCC/N=C/N1CCC(C(c2ccccc2)c2ccccc2)CC1.O=C(O)/C=C/C(=O)O`, in the assay listed under Cavia porcellus, the IC50 worked out at 0.3 µg/mL. Also, the ED50 worked out at 4.7 mg/kg in the assay on Rattus norvegicus [3] and 10.1 mg/kg in the assay with Rattus norvegicus [2].

The record behind these values is ChEMBL document CHEMBL1123743, “Antisecretory activity of human, dog, and rat metabolites of fenoctimine” (J Med Chem, 1987).
